Source: PubChem BioAssay AID504403 (Broad Institute, 2011)
Activity calls are given as the source filed them.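 The calls were made as follows: active = active in every replicate test, each curve reaching caspase activation of 10% of the positive control signal; inconclusive = replicate tests disagree, some active and some inactive; inactive = inactive in every replicate test.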

Assay: caspase activation in Bax/Bak-null MEFs, dose response, counter-screen for A1 inhibitor project, cell-based, mouse embryonic fibroblasts, luminescence, dry powder, set 3 (AID 504403)
Conditions: Bax/Bak-/- MEF caspase activation, CaspaseGlo luminescence, 3 h; measured here: test 2 replicate, at 35 µM, stronger effect = higher value
In short: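 System: Bax/Bak double-knockout mouse embryonic fibroblasts (MEFs) / Times: compound 3 h at 37 °C, pre-read cooling 30 min / Read-out: caspase activation signal flagging off-target or toxic effects / Buffer or medium: RPMI-1640, 10% heat-inactivated FBS / Technique: Caspase-Glo luminescent caspase assay / Doses: pin-transferred compound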

| Structure (SMILES) | caspase activation |
| --- | --- |
| O=c1c([N+](=O)[O-])c(Cl)c2ccccc2n1Cc1ccccc1 | 3.16% |
| Cn1c(=O)c(Sc2ccccn2)c(Sc2ccccn2)c2ccccc21 | -0.337% |
| Cc1ccc(Sc2c(Sc3ccc(C)cc3)c3ccccc3n(Cc3ccccc3)c2=O)cc1 | -0.616% |
| O=c1[nH]c2ccccc2c(O)c1[N+](=O)[O-] | -0.232% |
| COCCn1c(=O)c(Sc2ccc(C)cc2)c(Sc2ccc(C)cc2)c2ccccc21 | -0.586% |
| COCCn1c(=O)c([N+](=O)[O-])c(Cl)c2ccccc21 | -0.136% |
| Cn1c(=O)c([N+](=O)[O-])c(Sc2ccccn2)c2ccccc21 | 0.033% |
| Cn1c(=O)c([N+](=O)[O-])c(Cl)c2ccccc21 | -0.494% |
| CC1(C)CCC(c2ccc(Cl)cc2)=C(CN2CCN(c3ccc(C(=O)NS(=O)(=O)c4ccc(N[C@H](CCN5CCOCC5)CSc5ccccc5)c(S(=O)(=O)C(F)(F)F)c4)cc3)CC2)C1 | 0.219% [at 16 µM] (inactive) |
| Cn1c(=O)c([N+](=O)[O-])c(S(C)(=O)=O)c2ccccc21 | -0.421% |
| O=C(COc1ccc(Cl)cc1Cl)NNc1nc(N2CCOCC2)nc(N2CCOCC2)n1 | 0.018% |
| CCn1c(=O)c([N+](=O)[O-])c(Sc2ccc(C)cc2)c2ccccc21 | -0.559% |
| C/C(=N\Nc1nc(N2CCCCC2)nc(N2CCCCC2)n1)c1ccc(F)cc1 | -0.01% |
| COc1nc2ccccc2c(Cl)c1[N+](=O)[O-] | 0.222% |
| Cc1ccc(Sc2c([N+](=O)[O-])c(=O)n(C)c3ccccc23)cc1 | -0.613% |
| COc1ccc(CCNc2nc(N3CCCC3)nc(N3CCCC3)n2)cc1OC | 0.515% |
| CCn1c(=O)c(Sc2ccc(C)cc2)c(Sc2ccc(C)cc2)c2ccccc21 | -0.17% |
| COc1ccc(CCNc2nc(N3CCOCC3)nc(N3CCOCC3)n2)cc1OC | 0.071% |
| CCn1c(=O)c([N+](=O)[O-])c(Cl)c2ccccc21 | 3.07% |
| COc1c([N+](=O)[O-])c(=O)n(C)c2ccccc12 | 0.257% |
| Cc1ccc(Sc2c([N+](=O)[O-])c(=O)n(Cc3ccccc3)c3ccccc23)cc1 | -0.307% |
| COCCn1c(=O)c([N+](=O)[O-])c(Sc2ccc(C)cc2)c2ccccc21 | -0.602% |
| Cc1ccc(S(=O)(=O)c2c([N+](=O)[O-])c(=O)n(C)c3ccccc23)cc1 | 0.073% |
| COc1nc2ccccc2c(Sc2ccc(C)cc2)c1[N+](=O)[O-] | -0.171% |
| COc1ccc(N2CCN(c3nc(NCCc4ccc(OC)c(OC)c4)nc(N4CCOCC4)n3)CC2)cc1 | 0.46% |
| O=c1[nH]c2ccccc2c(Cl)c1[N+](=O)[O-] | 0.47% |
| Cc1ccc(Sc2c(Sc3ccc(C)cc3)c3ccccc3n(C)c2=O)cc1 | -0.477% |
